TRPC4 act = activators of mouse TRPC4 channel | Q9QUQ5 | HEK293 TRPC4beta/mu-opioid, Fluo4 calcium fluorescence; active compounds read high | B-score at 10 µM | 0.49% of 310,000 active;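 active means B-score above 5 SD of library B-scores, and initial fluorescence ratio not above library mean plus 5 SD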;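 further: positive B-score marks a calcium rise read as TRPC4 activation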
Target sequence (Q9QUQ5 whole entry, looked up): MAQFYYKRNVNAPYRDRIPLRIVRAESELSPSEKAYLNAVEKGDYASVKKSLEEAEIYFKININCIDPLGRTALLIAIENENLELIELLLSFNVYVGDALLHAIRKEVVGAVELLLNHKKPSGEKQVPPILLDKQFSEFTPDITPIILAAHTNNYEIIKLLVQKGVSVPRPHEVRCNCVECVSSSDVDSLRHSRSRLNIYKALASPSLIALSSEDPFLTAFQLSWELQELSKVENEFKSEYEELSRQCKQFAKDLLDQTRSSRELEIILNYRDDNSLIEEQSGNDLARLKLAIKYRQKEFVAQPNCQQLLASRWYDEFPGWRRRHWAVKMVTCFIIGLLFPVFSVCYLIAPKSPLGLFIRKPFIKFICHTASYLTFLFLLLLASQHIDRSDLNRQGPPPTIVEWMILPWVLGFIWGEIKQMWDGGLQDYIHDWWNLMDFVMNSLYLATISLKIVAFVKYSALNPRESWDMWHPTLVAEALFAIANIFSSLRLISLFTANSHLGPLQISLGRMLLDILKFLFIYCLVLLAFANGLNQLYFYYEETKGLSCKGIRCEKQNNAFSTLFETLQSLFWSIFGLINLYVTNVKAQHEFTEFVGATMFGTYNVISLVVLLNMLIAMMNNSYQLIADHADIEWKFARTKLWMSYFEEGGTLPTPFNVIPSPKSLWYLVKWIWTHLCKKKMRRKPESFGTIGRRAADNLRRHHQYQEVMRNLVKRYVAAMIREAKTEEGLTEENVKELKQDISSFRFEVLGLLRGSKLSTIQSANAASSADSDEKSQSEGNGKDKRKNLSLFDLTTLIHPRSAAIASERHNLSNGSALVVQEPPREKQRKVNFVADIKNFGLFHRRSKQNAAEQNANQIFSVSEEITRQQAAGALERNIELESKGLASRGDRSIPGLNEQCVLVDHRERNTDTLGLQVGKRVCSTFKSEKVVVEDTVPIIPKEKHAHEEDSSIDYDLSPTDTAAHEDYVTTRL
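Assay system: HEK293 stable line with TRPC4beta plus mu-opioid receptor; schedule: 45 min room-temperature Fluo4 loading, 110 s read; technique: kinetic Fluo4 calcium fluorescence; evaluation: integrated baseline-normalised fluorescence ratio, converted to per-well B score; controls: buffer (low) and maximal DAMGO (high)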
TRPC6 activator = mouse TRPC6 channel activation; Q61143; HEK293-TRPC6 membrane potential dye fluorescence; active compounds read high; B-score at 10 µM; 0.13% of 310,000 active;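 active means B-score of the integrated fluorescence ratio above library mean plus 3 SD, and starting fluorescence ratio within library mean plus 5 SD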;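 further: higher score means more depolarization so channel activation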
TRPC4 block = TRPC4 (mouse) channel inhibition; Q9QUQ5; HEK293 TRPC4beta/mu-opioid, DAMGO-evoked Fluo4 calcium flux; active compounds read low; B-score at 10 µM; 0.39% of 300,000 active;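 active means B-score over 3 SD under the library average, no early fluorescence shift, positive overall ratio signal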
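Test system – stable TRPC4beta/mu-opioid receptor HEK293 cells · Probe or stimulus – DAMGO, a submaximal dose followed by a maximal one · Dosing – one concentration per compound · Signal – Fluo4 calcium fluorescence by kinetic imaging, 5 s 1 Hz baseline · Evaluation – per-well B score of integrated baseline-normalized Fluo4 ratio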
TRPC4 potent = TRPC4 (mouse) allosteric potentiation; 0.42% of 310,000 active; B-score at 10 µM; HEK293 TRPC4beta/mu-opioid, DAMGO EC20, Fluo-4 Ca2+ flux; active compounds read high;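 active means B-score of calcium response area above 5 SD of library B-scores, with initial fluorescence ratio within 5 SD of library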;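 further: B-score of integrated fluorescence ratio over time as area under calcium response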
TRPC6 inhibitor = inhibitors of mouse TRPC6 channel; AID 2553; Q61143; B-score at 10 µM; 1.1% of 310,000 active; HEK293-TRPC6, membrane potential dye, ACh-evoked depolarization; active compounds read low;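 active means B-score under library mean minus 3 SD, initial fluorescence not abnormally high, positive integrated signal ratio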;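 further: B-score derived from integrated fluorescence ratio over the kinetic read; more negative B-score means stronger inhibition of depolarization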
Starred values were filed as active, the others as inactive; i = inactive. An excerpt weighted towards active compounds, which were near 2.3% of everything screened.

SMILES	TRPC4 act	TRPC6 activator	TRPC4 block	TRPC4 potent	TRPC6 inhibitor
Cc1ccc(-n2c(-c3ccccc3)c[n+]3c2CCc2ccccc2-3)c(C)c1	i	i	i	i	-5.5*
Nc1c2c(nc3ccc(Br)cc13)N(C1CCCCC1)CC2	i	18*	i	i	-7.4*
O=S(=O)(Nc1cccc(CCc2ccccn2)c1)c1cc(Cl)ccc1Cl	i	i	i	13*	i
CCOc1cc(/C=N/NC(=O)CN2CCCCC2)ccc1OCc1cccc(Cl)c1	i	i	i	11*	i
Cc1ccccc1NS(=O)(=O)c1c(C(=O)N2CCCCCC2)c(C)n(C)c1C	i	i	i	i	i
NC1=NC(=O)/C(=C/c2ccccc2OS(=O)(=O)c2ccc3ccccc3c2)S1	i	i	i	i	i
Cc1c(N(C)S(=O)(=O)c2cc(C(=O)Nc3ccccn3)ccc2Cl)c(=O)n(-c2ccccc2)n1C	i	i	-5*	i	i
Cc1cccc(NC(=O)CS(=O)(=O)Cc2ccccc2)n1	53*	i	i	i	i
O=C(CCCOc1ccc(Cl)cc1)NCCc1ccccc1	i	i	i	i	i
CN1CCN(C(=O)C23CC4CC(C)(CC(C)(C4)C2)C3)CC1	i	i	-6*	i	i
CC(C)(C)c1cc(C(=O)NCc2cc(F)cc3c2OCOC3)n(Cc2ccccc2)n1	i	i	i	13*	i
N#CC1=C(N)OC2=C(CN(Cc3ccccc3)C/C2=C\c2cccnc2)C1c1cccnc1 (centres undefined)	i	i	i	i	i
O=c1c2ccccc2nc(-c2ccco2)n1CCc1ccc(O)cc1	i	i	i	i	i
Cn1c(=O)c2c(nc(CN3CCc4ccccc4C3)n2Cc2ccccc2F)n(C)c1=O	169*	i	i	i	i
CCCCN(CC)CCNC(=O)c1cc2c(-c3ccc(Cl)cc3)nn(C)c2s1	94*	i	i	i	i
CC1(C)CC(=O)c2sc(NC(=O)C3CC3)nc2C1	i	i	i	i	i
CCCCN(CC)CCNC(=O)c1cc2c(=O)n(C)c3ccccc3c2s1	i	i	i	16*	i
Cc1nn(-c2ccccc2)c(Cl)c1CN(C(=O)CCl)c1ccc(Cl)cc1	i	i	-7*	i	i
CCCN(CCC)CCCNC(=O)c1cc2c(=O)n(CC)c3ccccc3c2s1	50*	i	i	i	i
CCC1CCCCN1C(=O)c1sc2nc(C)nc(N(CC)CC)c2c1C (centres undefined)	i	i	i	i	i
Nc1nc(-c2ccc(-n3nncc3-c3ccco3)cc2)cs1	i	i	-5*	i	i
Cc1cccc(CN2CCCC(C(=O)c3ccc4c5c(cccc35)CC4)C2)n1 (centres undefined)	i	i	i	i	i
CCOC(=O)C1CCCN(CCC(=O)Nc2cccc(C)c2)C1 (centres undefined)	54*	i	i	i	i
CC(C)CC(=O)Nc1nnc(SCC(=O)NC2CCCCC2)s1	i	i	i	i	i
OC12CCCCC1C(c1ccc3c(c1)OCO3)N(Cc1ccc(F)cc1)CC2 (centres undefined)	48*	i	i	i	i
CC1(C)CC2CC(C)(CN2C(=O)COC(=O)c2n[nH]c(=O)c3ccccc23)C1 (centres undefined)	i	i	i	11*	i
O=C(O)c1cc(Cl)c(Cl)cc1C(=O)N(Cc1ccccc1)Cc1ccccc1	i	i	i	i	i
COc1ccc(N2CC(C(=O)NCc3n[nH]c(=O)c4ccccc34)CC2=O)cc1 (centres undefined)	i	i	i	i	i
OCC(Cc1ccccc1)NCc1ccccc1C(F)(F)F (centres undefined)	i	i	-6*	i	i
CCCCCCc1ccc(N2C[C@H](Cc3ccccc3)[C@@H](CC(=O)NCc3ccc(OC)cc3)C2=O)cc1	i	i	i	i	i
